These results are taken from ChEMBL document CHEMBL1138107, “Novel non-nucleobase inhibitors of Staphylococcus aureus DNA polymerase IIIC” (Bioorg Med Chem Lett, 2006).

Values after ≈ are worked out from the molar mass of the structure shown. Active and inactive are the calls of the source. The rule behind the calls is not given here. Bounds are passed on as bounds.

Experiment [1] deals with Hepatocyte. Nature of the experiment: Cytotoxicity against human hepatocytes by measure of ATP production at 100 uM. The format is functional, cell-based. The gist of the method:
(§1)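 Cryopreserved primary human hepatocytes (1 × 10⁴/well) in Krebs–Henseleit buffer were incubated with compound at 100, 50, 25 and 12.5 for 2 h at 37 °C under 5% CO₂. ATP content was then measured by luminescence after adding luciferin and luciferase.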

The test system of another experiment is HeLa. Nature of the experiment: Cytotoxicity against HeLa cell line by MTS assay. The format is functional, cell-based. The following applies: Homo sapiens. The gist of the method:
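HeLa cells (2 × 10⁴/well) in DMEM with 1% bovine growth serum were exposed to compound at 100, 50, 25 and 12.5 for 18 h at 37 °C under 5% CO₂. Viability was read as MTS reduction to formazan, by absorbance at 490 nm.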
(Tetrazolium dyes change colour on reduction, which living cells bring about.)

Experiment [2] concerns the target T1, DNA polymerase III PolC-type (Staphylococcus aureus) (UniProt P0C1P9).
T1 sequence (whole entry): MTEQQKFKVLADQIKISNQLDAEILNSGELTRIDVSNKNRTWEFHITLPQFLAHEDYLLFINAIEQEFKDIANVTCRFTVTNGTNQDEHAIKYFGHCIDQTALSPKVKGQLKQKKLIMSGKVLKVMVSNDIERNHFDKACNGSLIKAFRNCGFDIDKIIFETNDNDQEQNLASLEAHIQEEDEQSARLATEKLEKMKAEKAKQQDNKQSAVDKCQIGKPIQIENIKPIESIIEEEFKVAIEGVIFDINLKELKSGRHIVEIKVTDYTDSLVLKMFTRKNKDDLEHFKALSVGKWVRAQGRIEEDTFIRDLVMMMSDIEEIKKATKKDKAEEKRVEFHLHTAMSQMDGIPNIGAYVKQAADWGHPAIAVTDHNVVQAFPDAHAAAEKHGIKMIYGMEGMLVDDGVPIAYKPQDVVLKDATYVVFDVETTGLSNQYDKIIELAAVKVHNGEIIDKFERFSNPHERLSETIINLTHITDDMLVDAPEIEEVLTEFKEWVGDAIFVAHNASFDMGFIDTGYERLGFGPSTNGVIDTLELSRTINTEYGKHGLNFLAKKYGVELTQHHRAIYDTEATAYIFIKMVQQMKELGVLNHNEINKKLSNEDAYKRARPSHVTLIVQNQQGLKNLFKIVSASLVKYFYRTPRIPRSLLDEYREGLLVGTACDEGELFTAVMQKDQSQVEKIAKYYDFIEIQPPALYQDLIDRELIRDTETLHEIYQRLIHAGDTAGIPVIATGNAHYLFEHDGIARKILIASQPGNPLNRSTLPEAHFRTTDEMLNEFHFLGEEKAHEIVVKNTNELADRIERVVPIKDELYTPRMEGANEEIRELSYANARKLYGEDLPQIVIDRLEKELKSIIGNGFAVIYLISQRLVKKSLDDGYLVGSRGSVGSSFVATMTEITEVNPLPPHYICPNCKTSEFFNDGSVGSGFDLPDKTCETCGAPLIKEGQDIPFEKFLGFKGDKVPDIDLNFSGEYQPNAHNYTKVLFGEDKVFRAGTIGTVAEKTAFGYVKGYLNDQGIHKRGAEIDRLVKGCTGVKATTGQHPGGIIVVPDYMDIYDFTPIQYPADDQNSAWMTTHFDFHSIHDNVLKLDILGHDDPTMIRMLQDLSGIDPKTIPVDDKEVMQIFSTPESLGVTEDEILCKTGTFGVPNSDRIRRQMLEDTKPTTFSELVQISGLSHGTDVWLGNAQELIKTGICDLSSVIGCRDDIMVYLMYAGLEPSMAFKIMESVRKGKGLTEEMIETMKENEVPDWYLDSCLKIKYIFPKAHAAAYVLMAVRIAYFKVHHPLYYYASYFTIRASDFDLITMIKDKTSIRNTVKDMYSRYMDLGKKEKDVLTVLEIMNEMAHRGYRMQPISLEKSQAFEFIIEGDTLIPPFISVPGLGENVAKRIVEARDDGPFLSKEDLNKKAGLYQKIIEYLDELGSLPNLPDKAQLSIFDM
The experiment is described as follows: Inhibition of DNA polymerase3C from Staphylococcus aureus at 100 uM. An outline of the steps:
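PolC oligonucleotide-primed incorporation of [³H]dTTP was run with 125 ng purified enzyme for 30 min at 37 °C. It was quenched with EDTA, filter-bound on DE81 and counted by liquid scintillation. Compounds were screened in triplicate at 10, 50 and 100.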

Experiment [3] concerns Staphylococcus aureus. The experiment is described as follows: Antimicrobial activity against Staphylococcus aureus (RN4220). The format is functional.
Experiment [4] concerns Staphylococcus aureus. Nature of the experiment: Antimicrobial activity against Staphylococcus aureus (RN4220) in presence of 50% of human serum. Type of experiment: functional.
Experiment [5] has as its system Hepatocyte. Nature of the experiment: Decrease in ATP productions in human hepatocytes at 100 uM. Type of experiment: functional, cell-based. An outline of the steps: as §1
In experiment [6] the target is T2, DNA polymerase III PolC-type (Staphylococcus aureus, UniProt P0C1P9).
T2 sequence (P0C1P9 whole entry): T1 sequence (whole entry)
Nature of the experiment: Inhibition of DNA polymerase3C from Staphylococcus aureus. The gist of the method:
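Purified PolC (125 ng) started the reaction with a double-stranded oligonucleotide substrate, dATP, dCTP, low dGTP and [³H]dTTP (1 Ci/mmol) in Tris-HCl pH 7.5 buffer with glycerol, EDTA, DTT, IgG and 8 mM MgCl₂. Incubation was 30 min at 37 °C, stopped with 20 mM EDTA, then spotted on DE81 filters, washed and counted by scintillation. IC50 came from a 12-point, roughly 2-fold serial dilution, run in triplicate.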

In experiment [7] the test system is Staphylococcus aureus. The experiment is described as follows: Inhibition of DNA replication utilizing Staphylococcus aureus replication proteins in presence of reduced dATP concentrations. The format is functional, organism-based. An outline of the steps:
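The replication assay used a singly primed circular ssM13 template copied by S. aureus PolC, with β clamp, δδ′/τ clamp loader and SSB. [³H]dTTP incorporation was measured in streptavidin-coated scintillation plates, with the dATP concentration reduced to sensitize the assay to dATP analogs.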

Experiment [8] relates to Hepatocyte. The experiment is described as follows: Cytotoxicity against human hepatocytes by measure of ATP production at 50 uM. The format is functional, cell-based. The gist of the method: as §1

`C=CCc1c(O)nc(Nc2ccc3c(c2)CCC3)nc1O`: the outcome in the experiment on Hepatocyte [1] was inactive. Moreover, the Activity result with HeLa is “Not toxic”. In addition, the inhibition (in general, the share of the control response that was lost under treatment) in experiment [2] came to 65%. Besides, the MIC (in general, the least concentration at which growth counts as inhibited) with Staphylococcus aureus [3] (read-out: MIC) was 16 mg/L (≈ 56.5 µM); with Staphylococcus aureus [4] it was above 128 mg/L.

For the compound `Oc1nc(Nc2ccc3c(c2)CCC3)nc(O)c1CCCc1ccccc1`, in the experiment on HeLa, the Activity result is “Not toxic”. In addition, the inhibition in experiment [2] worked out at 75%. Moreover, the MIC with Staphylococcus aureus [3] (read-out: MIC) amounted to 8 mg/L (≈ 22.1 µM). In addition, the outcome in the experiment on Hepatocyte [5] was Active.

With `C=CCc1c(O)nc(Nc2ccc(C)c(CC)c2)nc1O`, the Activity result in the experiment with HeLa is “Not toxic”. Moreover, the inhibition in [2] stood at 90%. In addition, in the experiment on Staphylococcus aureus [3] (read-out: MIC), the MIC amounted to 8 mg/L (≈ 28 µM). Further, the result in the experiment with Hepatocyte [5] was Active.

With `CCc1cc(Nc2nc(O)c(Cc3ccccc3)c(O)n2)ccc1C`, the concentration for half-maximal inhibition (IC50) (usually the concentration that inhibits the measured activity by half) in [6] amounted to 4 µM. For the same compound, the result with Hepatocyte [1] was inactive. Moreover, in the experiment on HeLa, the Activity result was “Not toxic”. The inhibition in experiment [2] stood at 94%. Besides, in the experiment on Staphylococcus aureus [3] (read-out: MIC), the MIC was 8 mg/L (≈ 23.9 µM).

On to `C=CCc1c(N)nc(Nc2ccc(C)c(CC)c2)nc1O`, for which the IC50 in the experiment on Staphylococcus aureus [7] worked out at 7.7 µM. In addition, in the experiment with HeLa, the Activity entry was “Not toxic”. In addition, in experiment [2], the inhibition is 32%. The MIC with Staphylococcus aureus [3] (read-out: MIC) was determined as 8 mg/L (≈ 28.1 µM); with Staphylococcus aureus [4] it was 32 mg/L.

Consider `Nc1nc(Nc2ccc3c(c2)CCC3)nc(O)c1Cc1ccccc1`, for which, in the experiment on Staphylococcus aureus [7], the half-maximal inhibitory concentration (IC50) is above 100 µM. Also, the Activity result in the experiment with HeLa is “Not toxic”. This compound came in with an inhibition in [2] of 17%. Moreover, the MIC in the experiment on Staphylococcus aureus [3] (read-out: MIC) and in the experiment on Staphylococcus aureus [4] was above 128 mg/L each time.

As to `Oc1nc(Nc2ccc3c(c2)CCC3)nc(O)c1CCCOc1ccccc1`, half-maximal inhibition in experiment [6] (IC50) was put at 4 µM. The Activity result is “Not toxic” in the experiment with HeLa and “Toxic” in the experiment on Hepatocyte [8]. Besides, the inhibition in experiment [2] is 74%. Further, the minimum inhibitory concentration (MIC) in the experiment on Staphylococcus aureus [3] (read-out: MIC) is 8 mg/L (≈ 21.2 µM).

In turn, `COc1cc(C#N)ccc1OCCCc1c(O)nc(Nc2ccc3c(c2)CCC3)nc1O` registered an IC50 in [6] of 3 µM. Besides, the result with Hepatocyte [1] was inactive. The Activity entry in the experiment on HeLa is “Not toxic”. This compound also returned an inhibition in experiment [2] of 95%. Also, the MIC in the experiment on Staphylococcus aureus [3] (read-out: MIC) came out at 16 mg/L (≈ 37 µM).

Turning to `CCc1cc(Nc2nc(N)cc(O)n2)ccc1C`, the figures for the IC50 (in the experiment on Staphylococcus aureus [7]; in experiment [6]) were 28 µM and 104 µM, respectively. For the same compound, the Activity result in the experiment with HeLa is “Not toxic”. The same compound displayed an inhibition in experiment [2] of 36%. Further, the values for the minimal inhibitory concentration (MIC) in the experiment with Staphylococcus aureus [3] and in the experiment on Staphylococcus aureus [4] were 16 mg/L (≈ 65.5 µM) and 32 mg/L, respectively.
